Reference: ChEMBL document CHEMBL1139414, “Conformationally constrained analogues of diacylglycerol. 29. Cells sort diacylglycerol-lactone chemical zip codes to produce diverse and selective biological activities” (J Med Chem, 2008)
The source made the active and inactive calls. No cut-off for these calls is given here.

Assays:
[1] = target: T1, Ras guanyl-releasing protein 3 (Homo sapiens, UniProt Q8IV61); assay: Binding affinity to RasGRP3
T1 sequence (Q8IV61 whole entry): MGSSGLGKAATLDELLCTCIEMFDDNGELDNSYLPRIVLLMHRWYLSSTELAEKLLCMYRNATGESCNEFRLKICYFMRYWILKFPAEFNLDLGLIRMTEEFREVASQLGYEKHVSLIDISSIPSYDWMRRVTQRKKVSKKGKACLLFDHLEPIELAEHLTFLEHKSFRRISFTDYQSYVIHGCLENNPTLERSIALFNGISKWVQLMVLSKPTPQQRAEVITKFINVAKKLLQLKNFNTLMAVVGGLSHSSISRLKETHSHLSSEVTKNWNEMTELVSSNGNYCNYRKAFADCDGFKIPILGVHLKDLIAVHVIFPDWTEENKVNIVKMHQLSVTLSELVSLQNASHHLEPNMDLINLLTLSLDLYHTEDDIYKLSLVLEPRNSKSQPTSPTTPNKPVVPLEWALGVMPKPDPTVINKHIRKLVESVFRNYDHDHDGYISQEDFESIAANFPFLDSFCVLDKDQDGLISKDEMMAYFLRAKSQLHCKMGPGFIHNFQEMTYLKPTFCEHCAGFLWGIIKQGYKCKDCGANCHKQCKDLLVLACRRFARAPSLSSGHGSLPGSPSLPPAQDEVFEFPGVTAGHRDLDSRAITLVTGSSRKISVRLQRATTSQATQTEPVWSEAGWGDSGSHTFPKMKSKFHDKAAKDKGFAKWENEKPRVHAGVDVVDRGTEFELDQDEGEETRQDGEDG

[2] = target: Protein kinase C alpha type (Mus musculus, UniProt P20444); assay: Displacement of [3H]PDBu form mouse PKCalpha by scintillation counting
How it was run: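 Partially purified mouse PKCα; competition with [³H]PDBU. ID50 obtained by fitting a sigmoidal competition curve and converted to Ki = ID50/(1+L/Kd). Pure compounds tested at 6–7 concentrations; crude library compounds at a single 1 μM concentration. Triplicates per concentration, at least three experiments; mean ± SEM.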

[3] = target: Transcription factor Jun (Mus musculus) (UniProt P05627); assay: Activation of AP1 expressed in BALB/c mouse JB6 cells coexpressing luciferase reportet gene at 100 ng/mL after 18 hrs relative to 12-O-tetradecanoylphorbol-13-O-acetate; format: cell-based
Chain of Transcription factor Jun (Mus musculus) (P05627 whole entry): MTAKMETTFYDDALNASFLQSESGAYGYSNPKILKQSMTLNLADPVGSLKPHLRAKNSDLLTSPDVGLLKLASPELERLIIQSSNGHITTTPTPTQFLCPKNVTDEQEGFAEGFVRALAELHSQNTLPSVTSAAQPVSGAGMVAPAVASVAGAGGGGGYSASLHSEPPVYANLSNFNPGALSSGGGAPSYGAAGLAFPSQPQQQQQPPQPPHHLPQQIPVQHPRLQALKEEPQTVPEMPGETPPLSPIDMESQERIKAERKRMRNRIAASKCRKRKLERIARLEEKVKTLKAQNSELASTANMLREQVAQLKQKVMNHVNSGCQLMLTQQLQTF
How it was run: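 JB6 P+ cells seeded at 10⁴, transfected with 4x AP-1 luciferase reporter (0.2 μg DNA) using a 3:1 lipid reagent ratio; on day 3 treated with DMSO, TPA (10 ng/mL) or DAG-lactone (100 ng/mL); luciferase read 18 h later. Values normalized to TPA-induced activity; average of 6 independent assays.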

NK92 = assay: Induction of IFN-gamma production in human NK92 cells at 1 ug/mL after 6 hrs by ELISA; format: functional, cell-based
How it was run: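 NK92 cells (10⁶ cells/mL) in RPMI with 10% FCS, glutamine and Pen/Strep at 37 °C for 6 h with derivative (1 μg/mL) alone or with IL12 (100 u/10⁶ cells), in duplicate wells. IFN-γ in supernatants by ELISA.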

LNCaP [4] = assay: Induction of apoptosis in human LnCAP cells pretreated at 10 uM for 16 hrs followed by 20 Gy radiation assessed after 24 hrs post radiation by fluorescence microscopy; format: functional, cell-based
How it was run: (§1)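 LNCaP cells in RPMI-1640 with 0.2% human albumin replacing FCS from 24 h before the experiment; pretreated 16 h with compound (10 or 20 μM), then 20 Gy irradiation. Fixed 24 h post radiation, stained with bis-benzimide and scored by fluorescence microscopy; cells with ≥3 apoptotic bodies counted apoptotic. Average of two experiments ± SD.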

LNCaP [5] = assay: Antitumor activity against human LnCAP cells transplanted in Swiss nude mouse assessed as reduction in ataxia telengiectasia mutated gene level at 12 mg/kg, ip administered as 2 injections at 24 hrs intervals assessed after 8 weeks by radioimmunoassay; format: functional, organism-based; parameters: dose 12 mg/kg; conditions: in the assay text read “48 hrs after first injection” for “after 8 weeks”
How it was run: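 Orthotopic LNCaP prostate tumors (~100 mm³) in Swiss nude mice; 12 mg/kg i.p., two injections 24 h apart, prostate resected 48 h after first injection. ATM measured in tumor extracts relative to vehicle control.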

LNCaP [6] = assay: Induction of apoptosis in human LnCAP cells pretreated at 20 uM for 16 hrs followed by 20 Gy radiation assessed after 24 hrs post radiation by fluorescence microscopy; format: functional, cell-based; how it was run: as §1
LNCaP [7] = assay: Antitumor activity against human LnCAP cells transplanted in Swiss nude mouse assessed as inhibition of tumor growth at 12 mg/kg, ip administered daily 16 hrs prior to 10 Gy radiation during first week followed by 2 injections at 48 hrs intervals during second week assessed after 8 weeks by radioimmunoassay; format: functional, organism-based; parameters: dose 12 mg/kg
How it was run: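 Male Swiss nude mice (8–10 weeks) implanted orthotopically in prostate with 3.0×10⁶ LNCaP cells; used when serum PSA was 5.0–15.0 ng/mL. Drug 12 mg/kg i.p. in DMSO, 16 h before each 1 Gy local pelvic fraction (daily, Mon–Fri, total 10 Gy) in week 1, then two injections 48 h apart in week 2. Serum PSA by radioimmunoassay through week 8; mean per group.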

MCF-10A = assay: Induction of human MCF10A cell motility at 10 uM after 20 hrs by photomicroscopy relative to diacylglycerol-lactone; format: functional, cell-based
How it was run: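 MCF-10A cells seeded in a small circular area through a 10-hole manifold; at manifold removal, compound added to a final 10 μM (vehicle 1% v/v DMSO), 37 °C, 5% CO₂. Radial spread imaged over 20 h; radius in microns expressed as a ratio to the radius from the DAG-lactone positive control. Triplicate measurements.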

CHO [8] = assay: Translocation of GFP-tagged mouse PKCdelta from cytosol to membrane compartment of CHO cells by confocal microscopy; format: functional, cell-based; conditions: Cricetulus griseus
How it was run: (§2)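 GFP-tagged PKC isoforms overexpressed in CHO cells; live-cell localization followed by confocal microscopy before and after ligand (300 nM). Representative of 2 (PKCβ, ε) or 3 (PKCα, δ) independent experiments.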

CHO [9] = assay: Translocation of GFP-tagged PKCepsilon from cytosol to membrane compartment of CHO cells by confocal microscopy
CHO [10] = assay: Translocation of GFP-tagged PKCbeta from cytosol to membrane compartment of CHO cells; format: functional, cell-based; how it was run: as §2
CHO [11] = assay: Translocation of GFP-tagged PKCalpha from cytosol to membrane compartment of CHO cells by confocal microscopy
[12] = Selectivity ratio of Ki for mouse PKCalpha to Ki for RasGRP3

Row | Compound | Ki [1] [nM] | Ki [2] [nM] | further results
1 | CN(C)c1cccc(C(=O)OCC2(CO)C/C(=C\c3ccc([N+](=O)[O-])cc3)C(=O)O2)c1 (racemic) | 2.3 | 31.8 | 
2 | CN(C)c1ccccc1C(=O)OCC1(CO)C/C(=C\c2ccccc2[N+](=O)[O-])C(=O)O1 (racemic) | 9.4 | 134 | 
3 | CN(C)c1cccc(C(=O)OCC2(CO)C/C(=C\c3cccc([N+](=O)[O-])c3)C(=O)O2)c1 (racemic) | 5.3 | 63 | 
4 | CN(C)c1ccccc1C(=O)OCC1(CO)C/C(=C\c2cccc([N+](=O)[O-])c2)C(=O)O1 (racemic) | 3.9 | 44 | 
5 | CN(C)c1ccc(C(=O)OCC2(CO)C/C(=C\c3cccc([N+](=O)[O-])c3)C(=O)O2)cc1 (racemic) | 8 | 72.4 | 
6 | CN(C)c1ccc(C(=O)OCC2(CO)C/C(=C\c3ccccc3[N+](=O)[O-])C(=O)O2)cc1 (racemic) | 14.4 | 54.5 | 
7 | CCCCC(CC)C(=O)OCC1(CO)C/C(=C/c2ccc(Cl)c(F)c2)C(=O)O1 (racemic) |  | 10.1 | Activity [3]: Active; Activity (NK92): Active
8 | CN(C)c1ccccc1C(=O)OCC1(CO)C/C(=C\c2ccc([N+](=O)[O-])cc2)C(=O)O1 (racemic) | 1.8 | 38.5 | 
9 | CN(C)c1cccc(C(=O)OCC2(CO)C/C(=C\c3ccccc3[N+](=O)[O-])C(=O)O2)c1 (racemic) | 16.4 | 116 | 
10 | CN(C)c1ccc(/C=C2\CC(CO)(COC(=O)c3ccc(N(C)C)cc3)OC2=O)cc1 (racemic; form 1) | 4.68 | 102 | 
11 | CN(C)c1ccc(C(=O)OCC2(CO)C/C(=C\c3ccc([N+](=O)[O-])cc3)C(=O)O2)cc1 (racemic; form 1) | 3.8 | 127 | 
12 | CCCC(CCC)C(=O)OCC1(CO)C/C(=C\c2ccc(C(F)(F)F)cc2)C(=O)O1 (racemic; form 1) |  |  | Activity [3]: Active; Activity (LNCaP [4]): Active; Activity (LNCaP [5]): Active; Activity (LNCaP [6]): Active; Activity (NK92): Active; Activity (LNCaP [7]): Active
13 | CCCC(CCC)C(=O)OCC1(CO)C/C(=C\c2ccc(F)cc2)C(=O)O1 (racemic; form 1) |  |  | Activity [3]: Active; Activity (LNCaP [4]): Active; Activity (LNCaP [6]): Active
14 | O=C1OC(CO)(COC(=O)c2ccc([N+](=O)[O-])cc2)C/C1=C\c1ccc([N+](=O)[O-])cc1 (racemic; form 2) [listing 1 of 2 here] | 2.22 | 127 | 
15 | CCC(C(=O)OCC1(CO)C/C(=C\c2ccc(-c3ccc(C(F)(F)F)cc3)cc2)C(=O)O1)c1ccccc1 (racemic; form 2) |  |  | Activity (MCF-10A): Active
16 | CCCCC(CC)C(=O)OCC1(CO)C/C(=C\c2ccc(Cl)c(F)c2)C(=O)O1 (racemic; form 2) |  |  | Activity [3]: Active; Activity (NK92): Active
17 | CCCCC(CC)C(=O)OCC1(CO)C/C(=C\c2ccc(Cl)cc2)C(=O)O1 (racemic; form 2) |  |  | Activity [3]: Active; Activity (NK92): Active
18 | CCCCC(CC)C(=O)OCC1(CO)C/C(=C\c2ccc(F)c(Br)c2)C(=O)O1 (racemic; form 2) |  |  | Activity (MCF-10A): Active; Activity (CHO [8]): Active; Activity (CHO [9]): Active; Activity (CHO [10]): Active; Activity (CHO [11]): Active
19 | O=C1OC(CO)(COC(=O)c2ccc([N+](=O)[O-])cc2)C/C1=C\c1ccc([N+](=O)[O-])cc1 (racemic; form 2) [listing 2 of 2 here] |  |  | Ratio Ki [12]: 57
